Reference: ChEMBL document CHEMBL4706650, “Discovery of a Novel and Brain-Penetrant O-GlcNAcase Inhibitor via Virtual Screening, Structure-Based Analysis, and Rational Lead Optimization” (J Med Chem, 2021)
The source made the active and inactive calls. The calls are words filed in the database; no cut-off is given here.

Tests used:
Protein O-GlcNAcase [1] = biological target: T1, Protein O-GlcNAcase (Homo sapiens, UniProt O60502); test: Inhibition of OGA in human SH-SY5Y cells assessed as increase in O-GIcNAcylated protein levels incubated for 48 hrs by in-cell Western assay; format: cell-based
T1 sequence (O60502 whole entry): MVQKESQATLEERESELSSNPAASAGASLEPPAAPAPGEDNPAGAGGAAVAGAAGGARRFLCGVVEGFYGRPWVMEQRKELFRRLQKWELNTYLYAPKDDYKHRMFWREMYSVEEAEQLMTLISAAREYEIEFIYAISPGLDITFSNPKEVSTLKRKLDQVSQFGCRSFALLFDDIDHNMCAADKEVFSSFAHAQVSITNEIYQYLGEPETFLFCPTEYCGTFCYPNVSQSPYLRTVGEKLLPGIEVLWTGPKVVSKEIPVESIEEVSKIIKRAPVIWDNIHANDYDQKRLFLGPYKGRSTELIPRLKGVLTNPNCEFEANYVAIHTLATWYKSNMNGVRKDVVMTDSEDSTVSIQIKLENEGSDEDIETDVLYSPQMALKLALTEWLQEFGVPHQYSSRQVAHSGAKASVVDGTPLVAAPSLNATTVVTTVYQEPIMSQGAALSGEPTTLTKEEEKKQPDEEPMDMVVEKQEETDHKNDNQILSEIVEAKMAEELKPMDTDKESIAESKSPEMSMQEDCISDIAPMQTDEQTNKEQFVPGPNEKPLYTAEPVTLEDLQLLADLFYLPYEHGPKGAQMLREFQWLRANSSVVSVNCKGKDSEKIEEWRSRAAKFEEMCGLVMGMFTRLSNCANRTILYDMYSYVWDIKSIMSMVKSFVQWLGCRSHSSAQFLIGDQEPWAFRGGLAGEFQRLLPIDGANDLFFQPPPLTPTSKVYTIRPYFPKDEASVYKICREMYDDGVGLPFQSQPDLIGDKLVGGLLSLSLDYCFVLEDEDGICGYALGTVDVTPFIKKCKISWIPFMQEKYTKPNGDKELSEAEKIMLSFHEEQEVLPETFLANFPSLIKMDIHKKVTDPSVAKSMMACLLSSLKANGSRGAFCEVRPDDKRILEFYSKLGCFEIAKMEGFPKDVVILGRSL
Outline: (§1)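 SH-SY5Y cells seeded ~1.8 × 10⁴/well on poly-D-lysine, compound for 48 h at 37 °C. Methanol fixation, 0.1% Triton X-100 permeabilization, blocking, then Alexa Fluor 700-labelled anti-O-GlcNAc RL2 (1:500, 60 min RT). Infrared imaging of integrated fluorescence, normalized to DMSO (100%) and medium (0%); EC50 as curve inflection point, Emax as maximal % increase.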

[2] = Drug level in C57BL/6J mouse brain at 30 mg/kg, po after 1 hrs by LC/MS-MS analysis; format: ADME, organism-based; settings: read-out: Drug uptake
Outline: (§2)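 Suspension in 0.5% (w/v) methylcellulose dosed orally at 30 mg/kg to C57Bl/6J mice (n = 3). Blood and brain taken at 0.5 and 1 h; plasma by centrifugation, brain homogenized in saline. Acetonitrile deproteinization with internal standard, supernatant diluted in 0.2% formic acid/10 mM ammonium formate (pH 3), LC/MS/MS quantitation.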

[3] = Drug level in C57BL/6J mouse plasma at 30 mg/kg, po after 0.5 hrs by LC/MS-MS analysis; format: ADME, organism-based; outline: as §2
Protein O-GlcNAcase [4] = biological target: T1, Protein O-GlcNAcase; test: Inhibition of full-length human OGA expressed in Expi293 (HEK293) cells using 4-methylumbelliferyl-N-acetyl-beta-D-glucosaminide dihydrate as fluorogenic substrate preincubated with enzyme followed by substrate addition and measured every 5 mins for 60 mins by fluorescence based analysis
Outline: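 Human OGA, FLAG-tagged full length from transfected Expi293 cells, purified by anti-FLAG agarose and gel filtration, 1 nM. Buffer 50 mM NaH2PO4, 100 mM NaCl, 0.01% BSA, 0.01% Tween 20, 1 mM DTT, pH 7.4; 2 mM substrate added to start after compound, RT. Ex 355/em 460 nm; 0% control enzyme+DMSO, 100% no enzyme; IC50 by variable-slope sigmoidal fit.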

[5] = Unbound brain-to-plasma concentration ratio in C57BL/6J mouse at 30 mg/kg, po after 0.5 hrs by equilibrium dialysis; format: ADME, organism-based; settings: read-out: K(p,uu,brain)
Outline: (§3)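 Oral dose of 30 mg/kg in 0.5% methylcellulose to C57Bl/6J mice (n = 3); plasma and brain levels at 0.5 and 1 h by LC/MS/MS. Unbound fractions in plasma and brain by equilibrium dialysis; Kp,uu = (fu,brain × Cbrain)/(fu,plasma × Cplasma).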

[6] = Unbound drug level in C57BL/6J mouse brain at 30 mg/kg, po by equilibrium dialysis method; format: ADME, organism-based
Outline: (§4)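 Unbound fraction in mouse plasma and brain determined by equilibrium dialysis, with the fractions used to correct total plasma and brain levels after a 30 mg/kg oral dose in 0.5% methylcellulose.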

[7] = biological target: T2, Protein O-GlcNAcase (Homo sapiens) (UniProt O60502); test: Inhibition of OGA in human SH-SY5Y cells assessed as increase in O-GIcNAcylated protein levels incubated for 48 hrs by in-cell Western assay relative to control; format: cell-based; outline: as §1
T2 sequence (whole entry): T1 sequence (O60502 whole entry)

[8] = Drug level in C57BL/6J mouse brain at 30 mg/kg, po after 0.5 hrs by LC/MS-MS analysis; format: ADME, organism-based; settings: read-out: Drug uptake; outline: as §2
[9] = Drug level in C57BL/6J mouse plasma at 30 mg/kg, po after 1 hrs by LC/MS-MS analysis; format: ADME, organism-based; outline: as §2
[10] = Inhibition of human placental beta-hexosaminidase using 4-methylumbelliferyl-N-acetyl-beta-D-glucosaminide dihydrate as fluorogenic substrate preincubated with enzyme followed by substrate addition and measured every 5 mins for 60 mins by fluorescence based analysis; format: tissue-based, Placenta
Outline: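 Placental β-hexosaminidase at 10 μunits/mL in 50 mM NaH2PO4, 100 mM NaCl, 0.01% BSA, 0.01% Tween 20, 1 mM DTT, pH 7.4. Compound added before 2 mM substrate, room temperature. Fluorescence ex 355/em 460 nm; inhibition versus enzyme+DMSO (0%) and no-enzyme (100%) wells; IC50 from variable-slope sigmoidal regression.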

[11] = Unbound drug level in C57BL/6J mouse plasma at 30 mg/kg, po by equilibrium dialysis method; format: ADME, organism-based; outline: as §4
[12] = Unbound brain-to-plasma concentration ratio in C57BL/6J mouse at 30 mg/kg, po after 1 hrs by equilibrium dialysis; format: ADME, organism-based; settings: read-out: K(p,uu,brain); outline: as §3
[13] = biological target: T2, Protein O-GlcNAcase (Homo sapiens); test: Inhibition of full-length human OGA expressed in Expi293 (HEK293) cells using 4-methylumbelliferyl-N-acetyl-beta-D-glucosaminide dihydrate as fluorogenic substrate at 10 uM preincubated with enzyme followed by substrate addition and measured every 5 mins for 60 mins by fluorescence based analysis
Homo sapiens = organism: Homo sapiens; test: Inhibition of human placental beta-hexosaminidase using 4-methylumbelliferyl-N-acetyl-beta-D-glucosaminide dihydrate as fluorogenic substrate at 10 uM preincubated with enzyme followed by substrate addition and measured every 5 mins for 60 mins by fluorescence based analysis; format: tissue-based; settings: Placenta
[14] = biological target: T2, Protein O-GlcNAcase (Homo sapiens); test: Competitive inhibition of full-length human OGA expressed in Expi293 (HEK293) cells assessed as increase in Km of substrate using varying concentrations of 4-methylumbelliferyl-N-acetyl-beta-D-glucosaminide dihydrate as fluorogenic substrate at 0.48 to 60 nM measured for 60 mins by fluorescence based analysis; settings: dose 0.48-60 nM
Outline: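 Full-length human OGA (FLAG-purified, gel filtration) at 1 nM final, in 50 mM NaH2PO4, 100 mM NaCl, 0.01% BSA, 0.01% Tween 20, 1 mM DTT, pH 7.4. Substrate serially diluted 2-fold from 2 mM at several inhibitor levels. Fluorescence read over 60 min (ex 355/em 460 nm); Vmax and Km from Michaelis–Menten nonlinear fit.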

Question: With `CC1CCN(c2ccnc(NCc3cn(C)cn3)n2)CC1` [TP-040] as the compound, how does the EC50 (Protein O-GlcNAcase [1]) read?
Answer: 450 nM

Question: What about the concentration at 1 h [2] of the same compound?
Answer: 2600 ng/g

Question: And the concentration at 0.5 h [3]?
Answer: 2800 ng/mL

Question: What about the IC50 (Protein O-GlcNAcase [4]) of the same compound?
Answer: 46 nM

Question: And the Kp uu at 0.5 h [5]?
Answer: 0.25

Question: And the fraction unbound [6]?
Answer: 0.14

Question: What about the Emax [7] of the same compound?
Answer: 143%

Question: What about the concentration at 0.5 h [8] of the same compound?
Answer: 2700 ng/g

Question: What about the concentration at 1 h [9] of the same compound?
Answer: 1900 ng/mL

Question: What about the IC50 [10] of the same compound?
Answer: > 10000 nM

Question: And the fraction unbound [11]?
Answer: 0.53

Question: And the Kp uu at 1 h [12]?
Answer: 0.36

Question: Which inhibition [13] does the source give for `CC1CCN(c2ccnc(NC(C)CN3CCN(C)CC3)n2)CC1` (centres undefined) here?
Answer: > 50%

Question: What about the inhibition (Homo sapiens) of the same compound?
Answer: inactive

Question: And the IC50 (Protein O-GlcNAcase [4])?
Answer: 41 nM

Question: Which IC50 (Protein O-GlcNAcase [4]) does the source give for `CC1CCN(c2ccnc(NCCc3cccnc3)n2)CC1` here?
Answer: 31 nM

Question: For `c1ccc(CCNc2nccc(N3CCOCC3)n2)cc1`, which IC50 (Protein O-GlcNAcase [4]) is on record?
Answer: 4700 nM

Question: Which IC50 (Protein O-GlcNAcase [4]) does the source give for `COC1CCN(c2ccnc(NCCc3ccccc3)n2)CC1` here?
Answer: 970 nM

Question: With `CC1CCN(c2ccnc(NCCc3ccccn3)n2)CC1` as the compound, how does the IC50 (Protein O-GlcNAcase [4]) read?
Answer: 360 nM

Question: Which IC50 (Protein O-GlcNAcase [4]) does the source give for `CN1CCN(c2ccnc(NCCc3ccccc3)n2)CC1` [TP-040n] here?
Answer: > 10000 nM

Question: Which IC50 (Protein O-GlcNAcase [4]) does the source give for `CC1CCN(c2ccnc(NCc3cccnc3)n2)CC1` here?
Answer: 18 nM

Question: With `CC1CCN(c2ccnc(NCCc3ccccc3)n2)CC1` as the compound, how does the inhibition [14] read?
Answer: Active

Question: What about the IC50 (Protein O-GlcNAcase [4]) of the same compound?
Answer: 24 nM

Question: With `OC1CCN(c2ccnc(NCCc3ccccc3)n2)CC1` as the compound, how does the IC50 (Protein O-GlcNAcase [4]) read?
Answer: > 10000 nM
